According to ChEMBL document CHEMBL4033611, “Chlorinated Dehydrocurvularins and Alterperylenepoxide A from Alternaria sp. AST0039, a Fungal Endophyte of Astragalus lentiginosus” (J Nat Prod, 2017):
Active and inactive are the calls of the source. The calls are words filed in the database; no cut-off is given here. Peptide text beside a SMILES is read from it. * marks the point of attachment. Cbz = O=C(OCc1ccccc1)*

Experiments:
[1] = system: MCF7; experiment: Cytotoxicity against human MCF7 cells after 72 hrs by resazurin/AlamarBlue dye-based fluorescence assay; format: functional, cell-based; details: MCF7, 72 h
Outline: (§1)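 Serial dilutions of compound or DMSO vehicle added to triplicate wells in RPMI-1640 with 10% FBS, 72 h at 37 °C. Resazurin (AlamarBlue) dye then added at 1:10 dilution, 4 h more at 37 °C, fluorescence read at Ex/Em 560/590. Mean fluorescence per well compared with DMSO-treated wells as relative viable cell number; doxorubicin positive control.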

[2] = system: NCI-H460; experiment: Cytotoxicity against human NCI-H460 cells after 72 hrs by resazurin/AlamarBlue dye-based fluorescence assay; format: functional, cell-based; details: NCI-H460, 72 h; outline: as §1
[3] = system: PC-3M; experiment: Cytotoxicity against human PC3M cells after 72 hrs by resazurin/AlamarBlue dye-based fluorescence assay; format: functional, cell-based; outline: as §1
[4] = system: MDA-MB-231; experiment: Cytotoxicity against human MDA-MB-231 cells after 72 hrs by resazurin/AlamarBlue dye-based fluorescence assay; format: functional, cell-based; details: MDA-MB-231, 72 h; outline: as §1
[5] = system: Fibroblast; experiment: Induction of heat-shock response in mouse fibroblasts harboring reporter construct encoding enhanced green fluorescent protein at 5 uM after overnight incubation by fluorescence assay; format: functional, cell-based
Outline: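 Stably transfected reporter fibroblasts (EGFP driven by a minimal consensus heat-shock element) were seeded at 20 000 cells/well and left to attach overnight. Serial 2-fold dilutions of compound were added in triplicate, with DMSO vehicle (≤0.1%) as the negative control. After overnight incubation the cells were rinsed and read in PBS at Ex 485/Em 525 nm. Mean fluorescence ± SD was expressed relative to DMSO.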

[6] = system: SF-268; experiment: Cytotoxicity against human SF268 cells after 72 hrs by resazurin/AlamarBlue dye-based fluorescence assay; format: functional, cell-based; details: SF-268, 72 h; outline: as §1
[7] = target: Transitional endoplasmic reticulum ATPase (Homo sapiens) (UniProt P55072); experiment: Inhibition of p97 in human MDA-MB-231 cells assessed as UPR activation by measuring increase in CHOP protein levels up to 20 uM after 8 hrs by Western blot analysis; format: cell-based
Sequence of Transitional endoplasmic reticulum ATPase (Homo sapiens) (P55072 2-806 limits assumed): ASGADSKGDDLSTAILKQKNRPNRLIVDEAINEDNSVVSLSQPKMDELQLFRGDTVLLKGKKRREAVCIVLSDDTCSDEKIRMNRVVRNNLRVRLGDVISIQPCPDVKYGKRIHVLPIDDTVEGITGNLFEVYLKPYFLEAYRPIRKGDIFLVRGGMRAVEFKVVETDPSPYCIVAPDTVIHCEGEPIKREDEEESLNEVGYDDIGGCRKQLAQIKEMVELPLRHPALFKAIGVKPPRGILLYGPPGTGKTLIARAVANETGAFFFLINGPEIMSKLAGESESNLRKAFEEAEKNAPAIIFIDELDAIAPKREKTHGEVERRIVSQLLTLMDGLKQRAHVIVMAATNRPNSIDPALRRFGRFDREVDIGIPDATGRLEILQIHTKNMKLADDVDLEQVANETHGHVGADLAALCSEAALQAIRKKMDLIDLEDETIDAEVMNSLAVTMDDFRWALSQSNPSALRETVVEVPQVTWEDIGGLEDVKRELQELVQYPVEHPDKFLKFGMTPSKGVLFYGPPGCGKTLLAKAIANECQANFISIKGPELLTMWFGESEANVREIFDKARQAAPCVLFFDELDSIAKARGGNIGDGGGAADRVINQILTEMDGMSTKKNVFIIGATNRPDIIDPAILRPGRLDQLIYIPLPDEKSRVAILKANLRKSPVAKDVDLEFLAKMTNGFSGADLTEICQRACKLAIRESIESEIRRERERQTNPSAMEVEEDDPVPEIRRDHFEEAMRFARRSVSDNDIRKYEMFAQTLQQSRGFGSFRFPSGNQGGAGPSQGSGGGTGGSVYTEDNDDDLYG
Outline: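 MDA-MB-231 cells were treated for 8 h in DMEM with 10% FBS, then harvested in SDS sample buffer, sonicated and cleared. Lysates were run on 4–20% SDS-PAGE and transferred to nitrocellulose. Blots were blocked in 5% milk and probed for CHOP, XBP1s and ATF4 (1:1000), with β-actin as loading control. Detection was by chemiluminescence. DMSO served as negative control, with CB-5083 (1.0 μM) and MG132 (5.0 μM) as comparators.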

[8] = organism: Homo sapiens; experiment: Inhibition of proteasome in human MDA-MB-231 cells assessed as increase in CHOP protein levels at 5 uM after 8 hrs by Western blot analysis; format: cell-based
Outline: (§2)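 Cells treated for 8 h in DMEM with 10% FBS, with DMSO negative control, CB-5083 (1.0 μM) positive control and MG132 (5.0 μM) comparator. Lysed by sonication in SDS sample buffer and run on 4–20% SDS-PAGE. Immunoblotted with anti-XBP1s, ATF4, CHOP (1:1000) and β-actin loading control, then HRP secondaries (1:3000) and chemiluminescence.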

[9] = organism: Homo sapiens; experiment: Inhibition of proteasome in human MDA-MB-231 cells assessed as increase in CHOP protein levels up to 20 uM after 8 hrs by Western blot analysis; format: cell-based; outline: as §2
[10] = organism: Homo sapiens; experiment: Inhibition of proteasome in human MDA-MB-231 cells assessed as increase in XBP1 protein levels up to 20 uM after 8 hrs by Western blot analysis; format: cell-based; outline: as §2
[11] = system: Fibroblast; experiment: Induction of heat-shock response in mouse fibroblasts harboring reporter construct encoding enhanced green fluorescent protein at 1.25 to 5 uM after overnight incubation by fluorescence assay; format: functional, cell-based
Outline: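 Reporter fibroblasts carry EGFP driven by a minimal consensus heat-shock element. Seeded at 20 000 cells/well and attached overnight. Serial 2-fold dilutions added in triplicate, with DMSO (≤0.1%) as negative control and monocillin I as positive control. Incubated overnight, rinsed with PBS, fluorescence read at 485/525 nm. Reported as mean ± SD of triplicates, also as a percentage of the DMSO control; three independent experiments.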

[12] = organism: Homo sapiens; experiment: Inhibition of proteasome in human MDA-MB-231 cells assessed as UPR activation by measuring increase in ATF4 protein levels up to 20 uM after 8 hrs by Western blot analysis; format: cell-based; outline: as §2

SMILES	IC50 [2] [nM]	IC50 [3] [nM]	IC50 [4] [nM]	Activity [5]	IC50 [6] [µM]	further results
C[C@H]1CCC/C=C/C(=O)c2c(cc(O)c(Cl)c2O)CC(=O)O1	1450	1710	2950	Active	1.41	IC50 [1]: 1990 nM
C[C@H]1CCC/C=C/C(=O)c2c(O)c(Cl)c(O)c(Cl)c2CC(=O)O1				Active		inhibition [7]: Active
CC(C)C[C@@H](C=O)NC(=O)[C@H](CC(C)C)NC(=O)[C@H](CC(C)C)NC(=O)OCc1ccccc1 (Cbz-Leu-Leu-Leu-aldehyde)						inhibition [8]: Active
C[C@H]1CCC/C=C/C(=O)c2c(O)cc(O)cc2CC(=O)O1 [DEHYDROCURVULARIN]	3570	4510	> 5000		4.73	inhibition [9]: Active; inhibition [10]: Active; Activity [11]: Active; inhibition [12]: Active
COc1cccc2c1C(=O)c1c(O)c3c(c(O)c1C2=O)C[C@@](O)(C(=O)CO)C[C@@H]3O[C@H]1C[C@H](N)[C@H](O)[C@H](C)O1 [DOXORUBICIN]		240				
